Residues, ends and D or L forms follow the SMILES beside them. *: point of attachment. AMC = Cc1cc(=O)oc2cc(N*)ccc12; Cbz = O=C(OCc1ccccc1)*
Assays:
POP [1] = target: T1, POP (Homo sapiens, UniProt P48147); conditions: cited from earlier work
T1 sequence (P48147 1-710): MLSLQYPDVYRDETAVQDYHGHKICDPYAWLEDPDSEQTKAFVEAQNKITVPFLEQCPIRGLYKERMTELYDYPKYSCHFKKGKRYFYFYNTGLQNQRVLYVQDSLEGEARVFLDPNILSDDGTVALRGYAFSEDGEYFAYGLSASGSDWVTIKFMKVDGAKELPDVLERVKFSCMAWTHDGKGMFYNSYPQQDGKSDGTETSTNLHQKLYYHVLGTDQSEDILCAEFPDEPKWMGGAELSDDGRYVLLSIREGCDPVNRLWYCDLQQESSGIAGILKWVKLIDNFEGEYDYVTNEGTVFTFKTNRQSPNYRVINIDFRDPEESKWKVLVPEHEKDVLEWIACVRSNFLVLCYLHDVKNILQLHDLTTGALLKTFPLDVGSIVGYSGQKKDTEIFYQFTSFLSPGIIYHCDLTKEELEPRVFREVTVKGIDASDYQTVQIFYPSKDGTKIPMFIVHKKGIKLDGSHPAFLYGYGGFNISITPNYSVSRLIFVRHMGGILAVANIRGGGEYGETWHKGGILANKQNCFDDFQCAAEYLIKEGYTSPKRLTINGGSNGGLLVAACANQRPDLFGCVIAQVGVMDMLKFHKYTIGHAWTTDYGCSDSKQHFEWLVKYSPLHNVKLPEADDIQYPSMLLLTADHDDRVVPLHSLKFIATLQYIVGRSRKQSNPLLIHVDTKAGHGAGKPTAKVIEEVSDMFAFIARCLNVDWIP

DPPIV [2] = target: T2, DPPIV (Homo sapiens, UniProt P27487); assay: Enzyme assay with fluorogenic substrate, DPPIV; format: biochemical
T2 sequence (P27487 whole entry, species assumed): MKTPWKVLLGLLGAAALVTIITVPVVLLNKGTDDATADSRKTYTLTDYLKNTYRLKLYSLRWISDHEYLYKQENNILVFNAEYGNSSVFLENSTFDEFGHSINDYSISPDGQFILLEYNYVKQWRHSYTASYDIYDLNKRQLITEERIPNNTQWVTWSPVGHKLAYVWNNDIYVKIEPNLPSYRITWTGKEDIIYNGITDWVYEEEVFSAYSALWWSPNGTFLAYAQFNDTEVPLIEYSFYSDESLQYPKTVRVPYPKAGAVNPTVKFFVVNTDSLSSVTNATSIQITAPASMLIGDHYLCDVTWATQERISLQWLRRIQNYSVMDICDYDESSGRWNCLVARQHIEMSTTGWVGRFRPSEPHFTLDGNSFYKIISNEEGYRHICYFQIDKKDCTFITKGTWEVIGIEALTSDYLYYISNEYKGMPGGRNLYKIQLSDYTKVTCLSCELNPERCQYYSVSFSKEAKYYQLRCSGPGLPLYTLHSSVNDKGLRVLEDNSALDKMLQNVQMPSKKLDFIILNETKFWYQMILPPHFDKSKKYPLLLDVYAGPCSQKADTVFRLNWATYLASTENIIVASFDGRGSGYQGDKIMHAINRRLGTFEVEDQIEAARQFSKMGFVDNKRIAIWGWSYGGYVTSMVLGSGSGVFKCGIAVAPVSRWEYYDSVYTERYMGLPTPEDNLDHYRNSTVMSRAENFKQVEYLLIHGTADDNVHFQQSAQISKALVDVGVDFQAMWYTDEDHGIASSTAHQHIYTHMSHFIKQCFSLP

[3] = pH 7.8; cited from earlier work
DPPIV [4] = target: T2, DPPIV; conditions: cited from earlier work
APCE/FAP = target: T3, APCE/FAP (Homo sapiens, UniProt Q12884); assay: Enzyme assay with fluorogenic substrate, APCE/FAP; format: biochemical; conditions: 10 μM inhibitor
T3 sequence (Q12884 24-760 limits assumed): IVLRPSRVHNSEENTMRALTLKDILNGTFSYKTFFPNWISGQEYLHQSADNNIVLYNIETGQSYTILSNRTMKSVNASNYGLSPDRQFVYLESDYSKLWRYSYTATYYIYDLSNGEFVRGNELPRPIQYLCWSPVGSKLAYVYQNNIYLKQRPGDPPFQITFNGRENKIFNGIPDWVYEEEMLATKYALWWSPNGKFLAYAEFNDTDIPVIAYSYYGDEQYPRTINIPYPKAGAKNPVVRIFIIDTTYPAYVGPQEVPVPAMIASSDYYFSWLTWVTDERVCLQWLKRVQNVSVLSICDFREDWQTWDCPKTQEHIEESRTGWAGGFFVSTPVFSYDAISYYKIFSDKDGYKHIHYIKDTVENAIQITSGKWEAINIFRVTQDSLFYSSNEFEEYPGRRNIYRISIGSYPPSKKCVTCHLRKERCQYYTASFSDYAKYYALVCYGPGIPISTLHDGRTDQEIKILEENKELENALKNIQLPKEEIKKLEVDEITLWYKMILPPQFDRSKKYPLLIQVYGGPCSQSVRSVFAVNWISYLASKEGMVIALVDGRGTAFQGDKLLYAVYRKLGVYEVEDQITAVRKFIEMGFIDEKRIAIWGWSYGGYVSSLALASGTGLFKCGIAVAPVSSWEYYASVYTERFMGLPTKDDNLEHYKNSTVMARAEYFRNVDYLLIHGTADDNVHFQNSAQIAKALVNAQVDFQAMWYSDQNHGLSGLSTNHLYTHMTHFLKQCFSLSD

APCE and POP = format: biochemical, human; conditions: non-POP-supplemented plasma; 10 μM inhibitor; 100 μM substrate
How it was run: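 Pooled plasma from four donors, with or without 0.05 μg added POP, was assayed with 10 μM inhibitor or no inhibitor. Cleavage was compared with uninhibited plasma. Values are mean ± SD of three experiments.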

POP [5] = target: T1, POP; assay: Enzyme assay with fluorogenic substrate, POP; format: biochemical; conditions: 100 nM inhibitor; in buffer

## Cc1cc(=O)oc2cc(NC(=O)[C@@H]3CCCN3C(=O)CN)ccc12 [GP-AMC] (H-Gly-Pro-{AMC})
POP [1]
  cleavage by POP: not cleaved

## CC(=O)N[C@@H](CCCNC(=N)N)C(=O)NCC(=O)NCC(=O)N1CCC[C@H]1B(O)O [Inhibitor no. 2, Ac-Arg-Gly-Gly-L-boroPro]
DPPIV [2]; Ki(app) (DPPIV)/Ki(app) (APCE/FAP)
  DPPIV selectivity: 19

## CC(C)[C@H](N)C(=O)N1CCC[C@H]1B(O)O [Val-boroPro]
[3]
  stability of inhibitory activity in aqueous media: rapidly loses inhibitory activity

## Cc1cc(=O)oc2cc(NC(=O)[C@@H]3CCCN3C(=O)CNC(=O)OCc3ccccc3)ccc12 [Z-GP-AMC, benzyloxycarbonyl (Z)-GP-AMC] (Cbz-Gly-Pro-{AMC})
DPPIV [4]
  cleavage by DPPIV: not cleaved

## acetyl-KLR-L-boroPro
DPPIV [2]; 10 μM inhibitor
  inhibitory activity towards DPPIV: no inhibitory activity
APCE/FAP
  inhibitory activity towards APCE/FAP: no inhibitory activity
APCE and POP
  inhibition of MEPLGRQLTSGP-AMC cleavage in plasma: not inhibited
POP [5]
  inhibition of POP: total inhibition

— article PMC4711262 (Journal of thrombosis and haemostasis : JTH, 2011)
